aSyn UTR inh: 5' untranslated region of α-synuclein, MLPCN primary screen; alpha-synuclein 5'UTR reporter, inhibitor activity; inhibition, % (tested at 7.5 µM); 0.82% of 300,000 active; in the data active means inhibition above about 60%; inconclusive means no clear call, values can overlap the other calls;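 further: H4 neuroglioblastoma cells stably carrying SNCA 5'UTR luciferase fusion; 0% = DMSO wells and 100% = positive control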
CSC inhib: cancer stem cell inhibition; cancer stem cell-like cells viability, luminescence; inhibition, % at 7.5 µM; 1.1% of 300,000 active; AID 2717; in the data active means inhibition above about 75%; inconclusive means no clear call, values can overlap the other calls; tested in HMLE shEcad cells
T cruzi inh: T. cruzi replication inhibition; inhibition, % (no concentration beside the values); T. cruzi beta-gal in NIH3T3, luminescence, 90 h; 1.4% of 300,000 active;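 active means mean inhibition across valid replicates above about 55%, limit read from the data; inconclusive means mean below that limit but half or more replicates reach it; inactive means mean below it, under half of replicates reach it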;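 further: signal also drops with host cell toxicity which is not excluded here; 0% = plate median of DMSO wells and 100% = zero luminescence signal; higher percent means less beta-gal luminescence so fewer parasites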
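Assay system: NIH/3T3 fibroblasts plus reporter T. cruzi. Amount: NIH/3T3 cells, 5,000 per well. Buffer or medium: DMEM, 2% fetal bovine serum. Doses: compound pinned at 50 nL/well, DMSO. Schedule: ≥90 h infection period, 3 h prior cell attachment. Signal: luminescent β-galactosidase signal after 60 min lysis. Read-out: parasite load inhibition, %.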
SKKanGAS inh: blocks kanamycin growth of S. pyogenes SKKanGAS strain; inhibition, % at 7.5 µM; AID 1662; 1.3% of 300,000 active; BacTiter-Glo, 6 h;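 active means mean replicate score, as percent of positive control median, at least 50; inconclusive means mean below 50 but one replicate at or above 50; inactive means mean and every replicate below 50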;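 further: strain carries kanamycin resistance gene driven by streptokinase promoter and grows in 40 µg/ml kanamycin; loss of luminescence reflects streptokinase promoter inhibition or plain growth inhibition; 0% = median of DMSO wells and 100% = positive control at its reference dose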
Mdm2 MdmX PPI: disrupts the human Mdm2-MdmX interaction; O15151+Q00987; SaOS-2 split-luciferase Mdm2/MdmX complementation, luminescence; inhibition, % at 8 µM; 3% of 330,000 active;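 active means inhibition of at least 50% at 8 µM in the primary screen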
Mdm2 MdmX conf: human Mdm2/MdmX binding inhibition, confirmed | shares compounds with Mdm2 MdmX PPI | luminescent assay | inhibition, % at 8 µM | 55% of 10,000 active; in the data active means inhibition above about 40%
Full FLuc ctr: counter-screen for Mdm2/MdmX inhibitors: full-length luciferase | shares compounds with Mdm2 MdmX PPI | inhibition, % at 8 µM | AID 504607 | SaOS-2 full-length luciferase counterscreen, luminescence | 77% of 6,200 active;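 active means mean inhibition at 8 µM reaching about 37%, which flags the compound as non-specific, limit read from the data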;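 further: p53-null SaOS-2 cells with luciferase driven by a doxycycline-inducible promoter; compound on cells about two nights before reading with doxycycline added after day one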
Active calls of the source: *; ? = inconclusive; · = no result given. Rows were chosen to be rich in hits. Some 5.4% of all compounds tested hit in one or more screens of this group.

SMILES	aSyn UTR inh	CSC inhib	T cruzi inh	SKKanGAS inh	Mdm2 MdmX PPI	Mdm2 MdmX conf	Full FLuc ctr
Cc1cc(NC(=O)CSc2nc3c(sc4ccccc43)c(=O)n2CCCN2CCOCC2)n[nH]1	-17	58	-50	3	70*	82*	125*
Cc1[nH]n2c(=O)c3c(nc2c1-c1ccccc1)CCCC3	0	-6	3	5	12	·	·
O=C(NCc1ccccc1)c1ccc(CN2CCC(Cc3ccccc3)CC2)cc1	-5	15	25	-1	54*	28	·
C#CC[N+](C)(C)C(C#Cc1ccccc1)CC=C (stereo not given)	-14	-8	-6	-3	4	·	·
Cn1c(O)c(C2=c3ccccc3=NC2=O)[nH]c1=S	-34	-11	-18	-24	0	·	·
CSc1nc(Oc2ccc3ccccc3c2)c2sccc2n1	82*	67	16	54*	55*	67*	43*
Cc1cccc(S(=O)(=O)Nc2cccc3c2C(=O)c2ccccc2-3)c1	11	29	-3	22	-9	·	·
Cc1cccc(-n2c(O)c(C=Nc3ccc(O)cc3)c3ccccc3c2=O)n1	23	-12	-18	-2	2	·	·
CN(C)Cc1c(O)ccc2c1O/C(=C\C=C\c1ccccc1)C2=O	-2	51	-10	-3	101*	72*	21
COc1ccc(NC(=O)c2sc3nc(C)nc(N4CCN(c5ccccn5)CC4)c3c2C)cc1Cl	17	9	19	1	51*	2	·
O=C(CCS(=O)(=O)c1ccccc1)Nc1nc2c(s1)COc1ccccc1-2	-5	30	-65	2	63*	10	·
COc1cc2ccccc2cc1C(=O)NNC(=O)c1ccccc1O	50	13	57*	39	56*	48*	40*
OC(COCC(F)(F)C(F)(F)C(F)(F)C(F)F)Cn1c2ccc(Cl)cc2c2cc(Cl)ccc21 (stereo not given)	-32	116*	51	110*	95*	28	·
Oc1ccc(CN2CCN(c3ccccc3)CC2)c2cccnc12	80*	-6	64*	55*	78*	65*	67*
O=C(CSc1nc2nn(-c3ccccc3)c(=O)c-2c2n1CCCCC2)Nc1ccc(F)cc1F	·	·	·	·	24	·	·
CC(C)c1nnc(NC(=O)c2ccc3c(c2)OCO3)s1	?	2	27	16	-5	·	·
Clc1ccc(OCCCN2CCCCC2)c(Br)c1	-88	7	46	2	-19	·	·
Cc1ccc(S(=O)(=O)c2nc(-c3ccccc3Cl)oc2N(C)C)cc1	14	1	-10	6	56*	72*	73*
O=C(N/N=C/c1ccccc1Cl)c1[nH]c2ccc(Br)cc2c1-c1ccccc1	71*	68	42	19	89*	75*	106*
COc1ccc(/C(N)=N/OC(=O)c2ccc(OC)c([N+](=O)[O-])c2)cc1OC	-4	-2	14	-2	71*	31	·
Cc1cc(Nc2nc3ccccc3nc2Cl)n(-c2ccccc2)n1	-88	·	10	-2	64*	59*	41*
CCN(CC)CCN(C(=O)c1ccc(S(=O)(=O)N(C)C2CCCCC2)cc1)c1nc2c(C)cccc2s1	1	14	33	10	24	·	·
Cc1cc(N2CCN(Cc3nc(-c4ccc(Cl)cc4)oc3C)CC2)cc(C)n1	-5	38	19	2	64*	39	68*
NS(=O)(=O)c1cccc(NC(=O)c2cccc(-c3ccc(O)cc3)c2)c1	-2	25	-3	10	64*	30	·
Cn1ccsc1=NC(=O)c1ccc(Cl)c([N+](=O)[O-])c1	-117	7	27	-2	-32	·	·
SMILES	aSyn UTR inh	CSC inhib	T cruzi inh	SKKanGAS inh	Mdm2 MdmX PPI	Mdm2 MdmX conf	Full FLuc ctr
COC(=O)c1ccc(COc2ccccc2/C=C(\C#N)C(=O)Nc2c(C)cccc2C)cc1	-82	102*	43	24	93*	53*	42*
C/C(=N/Nc1ccccc1[N+](=O)[O-])c1ccc(C)c([N+](=O)[O-])c1	-166	·	-2	-8	70*	16	·
CN(C(=O)COC(=O)c1cc(=O)[nH]c2ccccc12)c1ccccc1	·	-9	·	·	5	·	·
C=C(C)CN(CC)C(=O)CSc1ccc(S(=O)(=O)N2CCN(C)CC2)cn1	·	·	·	·	3	·	·
CCCc1cc(=O)[nH]c(SCC(=O)Nc2cc(S(=O)(=O)N3CCCCC3)ccc2C)n1	·	·	·	·	7	·	·
COc1ccc(-c2nc3c(c(=O)n(C)c(=O)n3C)n2CC2CC(c3ccccc3)=NO2)cc1OC (stereo not given)	-5	·	-14	14	61*	45*	89*
Oc1ccc(/C=N/Nc2cccc3cccnc23)c(O)c1	-405	·	-19	6	-76	·	·
CCCCCCCc1c(O)nc(SCC(=O)O)[nH]c1=O	9	-8	-9	-8	-18	·	·
O=C(CCC(=O)Nc1ccc(Br)cc1)N/N=C/c1ccccc1O	54	33	38	83*	67*	68*	48*
CCCN(CCC)C(=O)CSc1nc2n[nH]c(C)c2c(=N)n1-c1ccc(OC)cc1	53	2	8	14	50*	19	·
CCOc1ccc2ccccc2c1/C=N/NC(=O)CNC(=O)Cc1ccccc1	21	-11	0	0	14	·	·
C[C@@H]1CC[C@]2(C(=O)O[C@@H]3O[C@H](CO)[C@@H](O)[C@H](O)[C@H]3O)CC[C@]3(C)C(=CCC4[C@@]5(C)C[C@@H](O)[C@H](O)[C@@](C)(C(=O)O[C@@H]6[C@H](O)C[C@@]7(C)C(CC[C@]8(C)C7CC=C7[C@H]9[C@](C(=O)O[C@@H]%10O[C@H](CO)[C@@H](O)[C@H](O)[C@H]%10O)(CC[C@@H](C)[C@@]9(C)O)CC[C@]78C)[C@@]6(CO)C(=O)O)C5CC[C@]43C)[C@@H]2[C@]1(C)O (stereo not given in full)	·	·	·	·	4	·	·
CCC1CCCCN1CCCNC(=O)c1cn(CC)c2ccc(S(=O)(=O)N3CCc4ccccc4C3)cc2c1=O (stereo not given)	15	7	29	1	90*	50*	55*
CCC(=O)Nc1cccc(C(=O)/C=C/c2ccccc2)c1	-208	-20	-10	-4	95*	31	34
CC1(C)C[C@H]2C3=CCC4[C@@]5(C)CC[C@H](O)[C@](C)(CO)C5CC[C@@]4(C)[C@]3(C)CC[C@@]2(C)[C@H](O)[C@@H]1O (stereo not given in full)	·	·	·	·	87*	57*	60*

Bioassay records deposited in PubChem by several laboratories.
